Most compounds without a hit are left out; they make up all but 4.3% or so of the library.
Dyrk1A ADPGlo: inhibitors of rat Dyrk1A kinase; Q63470; ADP-Glo luminescence, NFATc1 peptide; inhibition, % at 12.5 µM; 310,000 tested, 0.43% active; AID 504441; in the data active means inhibition above about 50%;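 further: plate controls were vehicle with enzyme for no effect and no enzyme for full effect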
CAL PDZ FP-1: blocks peptide binding to human CAL PDZ domain. inhibition, % at 20 µM. purified CAL PDZ, TMR-peptide fluorescence polarization, 1 h. 330,000 tested, 0.02% active;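 active means highest replicate inhibition of at least 40%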;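 further: plate controls were DMSO neutral control wells for no effect and unlabeled competitor peptide control wells for full effect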
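Material: tagged CAL PDZ domain; buffer or medium: 25 mM sodium phosphate pH 7.4, 150 mM NaCl, TCEP, IgG, Thesit; compound dosing: single point, 20 µM; schedule: 1 h incubation at room temperature before polarization reading; measured by: FP readout, S and P plane fluorescence; read-out basis: percent inhibition from loss of millipolarization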
Rtt109 Vps75: inhibitors of Candida albicans Rtt109/Vps75 histone acetyltransferase. 330,000 tested, 0.16% active. purified Rtt109/Vps75, ThioGlo CoA-SH fluorescence, 4 h. AID 540336. Q5AAJ8. inhibition, % at 34.9 µM;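 active means inhibition of at least 50% in every replicate; inconclusive means best replicate reaches 50% inhibition but some replicates fall short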
Target sequence (Q5AAJ8 whole entry, looked up): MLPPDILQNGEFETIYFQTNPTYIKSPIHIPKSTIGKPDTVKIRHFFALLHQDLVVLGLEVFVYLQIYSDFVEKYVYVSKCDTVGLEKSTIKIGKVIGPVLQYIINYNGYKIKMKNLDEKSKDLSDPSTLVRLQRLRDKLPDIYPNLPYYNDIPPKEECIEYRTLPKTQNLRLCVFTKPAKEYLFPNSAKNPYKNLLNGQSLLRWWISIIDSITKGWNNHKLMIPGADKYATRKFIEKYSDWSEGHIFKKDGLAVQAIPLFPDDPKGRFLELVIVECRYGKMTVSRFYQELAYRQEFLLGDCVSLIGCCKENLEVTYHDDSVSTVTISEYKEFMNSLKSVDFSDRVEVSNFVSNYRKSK
ALR inh: blocks human ALR sulfhydryl oxidase activity; P55789; purified ALR, DTT oxidation, H2O2 HRP-luminol luminescence; inhibition, % (concentration not given with the values); 290,000 tested, 3.8% active; AID 485317;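 active means mean replicate inhibition above about 79%, with every replicate also reaching it, limit read from the data; inconclusive means only one of the two criteria met; inactive means mean below limit and not every replicate reaching it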
Target sequence (P55789 whole entry, looked up): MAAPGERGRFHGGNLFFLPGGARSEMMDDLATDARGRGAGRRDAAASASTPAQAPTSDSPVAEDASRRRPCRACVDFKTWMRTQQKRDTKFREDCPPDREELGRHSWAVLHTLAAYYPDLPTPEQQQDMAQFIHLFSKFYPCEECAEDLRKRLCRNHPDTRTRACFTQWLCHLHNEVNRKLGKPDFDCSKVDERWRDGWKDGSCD
CAL PDZ FP-2: inhibitors of human CAL PDZ peptide binding; 300,000 tested, 0.92% active; AID 602252; purified CAL PDZ, TMR-peptide fluorescence polarization, 1 h; inhibition, % at 24.9 µM;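 active means mean inhibition of at least 30% with at least half of replicates also reaching 30%; inconclusive means no clear call, values can overlap the other calls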;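 further: 0% = DMSO neutral control and 100% = excess unlabeled competitor peptide PRC23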
Active calls of the source: *; ? = inconclusive; . = not tested or not shown.

SMILES | Dyrk1A ADPGlo | CAL PDZ FP-1 | Rtt109 Vps75 | ALR inh | CAL PDZ FP-2
O=C(O)CSc1c2c(nc3cc(C(=O)Nc4cccc(C(F)(F)F)c4)ccc13)CCC2 | 8.7 | -4.6 | -4.2 | 95.8* | -10.1
CCc1ccc(NC(=O)N(CCCN2CCOCC2)Cc2cccs2)cc1 | 1.3 | -1.5 | 11.5 | -6.4 | .
CC1(C)CC[C@]2(CO)[C@@H](O)C[C@]3(C)C(=CCC4[C@@]5(C)CC[C@H](O)C(C)(C)C5CC[C@]43C)[C@@H]2C1 (stereo partly drawn) | . | . | . | -7.5 | .
COc1ccc(CCN2C(=O)C3C(C2=O)C2C=CC3C23CC3)cc1OC (stereo not drawn) | 3.4 | -0.6 | -7.5 | -2.7 | 7.0
O=C(Nc1ccc(/C=C/c2nc3ccccc3o2)cc1)c1c(F)cccc1F | 9.4 | -0.4 | -0.4 | 2.9 | -0.6
COc1ccc(S(=O)(=O)NCC2CCC(C(=O)NCC(OC)OC)CC2)cc1 (stereo not drawn) | . | 6.3 | 8.2 | 0.9 | -7.3
Cc1ccccc1NC(=O)c1ccc(Cl)c(NC(=O)c2cccnc2)c1 | . | . | . | 2.4 | .
COc1cc(/C=C2\SC(=S)N(NC(=O)c3cccnc3)C2=O)ccc1O | 30.1 | -2.6 | 23.4 | 99.1* | -16.6
CC(=O)c1ccccc1C(=O)N(C)C1CCCN(Cc2ccccc2F)C1 (stereo not drawn) | 8.2 | -0.3 | 19.9 | -3.4 | .
COc1ccccc1NCCC(=O)OCC(=O)NC1CCCCC1 | -0.3 | -0.3 | 9.0 | 98.7* | -2.7
CCN(CC)CC(O)CN1c2ccccc2Sc2ccccc21 (stereo not drawn) | 2.1 | 0.6 | 7.0 | 98.5* | -6.0
CCc1ccc(S(=O)(=O)NCCc2cn3cccc(C)c3n2)s1 | 20.7 | -3.1 | . | -8.9 | -3.1
COC(=O)Cc1ccc(NC(=S)NNC(=O)C2CC2)cc1 | 7.4 | -0.1 | -2.6 | 46.7 | .
Brc1ccc(CN2CCN(c3ccccc3)CC2)o1 | 11.2 | -0.3 | -2.4 | 97.4* | .
COc1ccc(NC(=O)Cn2nnc(C(=O)NCc3ccccc3)c2N)c(OC)c1 | 2.7 | -0.2 | 0.5 | 0.3 | 0.8
Cc1cc(C(=O)NNc2ccc(F)cc2F)no1 | 2.0 | 0.0 | 7.5 | 97.8* | -6.7
N#CC1C=Cc2c(ccc3ccccc23)N1C(=O)c1ccccc1 (stereo not drawn) | . | -0.7 | -1.0 | . | -0.5
Cn1nnnc1Sc1ncnc2scc(-c3ccc(-c4ccccc4)cc3)c12 | -0.5 | -0.5 | 2.0 | -2.7 | 0.6
CCOC(=O)c1c(NC(=O)c2c(C(=O)O)cccc2[N+](=O)[O-])sc(C)c1C | -4.9 | 0.5 | 8.6 | -2.5 | 2.7
N/N=C(\c1ccccc1)c1cc(Br)ccc1N | 0.5 | . | 0.8 | . | 47.4*
Cc1ccc(C2=NC3(CCCCC3)N=C2SCC(=O)Nc2ccc3c(c2)OCCO3)cc1 | -4.6 | -0.2 | 4.6 | 45.2 | .
CSc1ccccc1NC(=O)C1CCCN(S(C)(=O)=O)C1 (stereo not drawn) | -6.6 | 0.3 | 16.3 | . | -7.8
CCCCCC1(C)NC(=S)N(c2ccccc2)N1 (stereo not drawn) | -2.6 | -0.3 | 21.3 | -2.8 | -4.8
Cc1cc(C)cc(N(CC(=O)Nc2ccccc2)C2=NC3CS(=O)(=O)CC3S2)c1 (stereo not drawn) | 4.1 | -0.3 | 6.9 | 98.4* | .
Cc1cc(C2(c3ccc(O)c(C)c3)OC(=O)c3ccccc32)ccc1O | 6.1 | -0.1 | 15.8 | 77.3* | -2.6
SMILES | Dyrk1A ADPGlo | CAL PDZ FP-1 | Rtt109 Vps75 | ALR inh | CAL PDZ FP-2
COc1ccc(NCC(O)Cn2c(C)c(C)c3ccccc32)cc1 (stereo not drawn) | -6.8 | -1.8 | 2.9 | . | -1.8
O=Cc1ccc(OC(=O)CCCCC(=O)Oc2ccc(C=O)cc2)cc1 | 4.5 | -1.3 | -12.4 | 1.5 | -1.8
CCc1c(C)nc2cc(-c3ccc(OC)c(OC)c3)nn2c1NCC1CC1 | 4.2 | . | 3.6 | . | -1.7
Cn1c(N)c(C(=O)COC(=O)c2ccc(S(=O)(=O)N3CCCCC3)cc2)c(=O)n(C)c1=O | . | . | . | -1.1 | .
COC(=O)CCC/C=C1/SCC(NC(=O)c2ccccc2)C1NC(C)=O (stereo not drawn) | 0.1 | 0.9 | -3.1 | 5.7 | .
Cc1cccc(N2CCN(C(=O)c3cn4ccccc4n3)CC2C)c1 (stereo not drawn) | 4.6 | -0.8 | 6.3 | 83.0* | -2.4
Cc1occc1C(=O)NC(C)C(C)(C)C (stereo not drawn) | -6.4 | . | 6.8 | 97.6* | -0.1
NC(N)=NCC(O)CN(c1ccccc1)c1ccccc1 (stereo not drawn) | . | . | . | 98.6* | .
CN1CCN(NC(=O)NC2CCCCC2)CC1 | . | -0.7 | -2.6 | -1.1 | .
O=C(Cc1c(F)cccc1Cl)Nc1nccs1 | -0.4 | . | 4.5 | -1.0 | -4.3
O=C1CSC(c2ccccn2)N1c1ccccc1F (stereo not drawn) | -8.7 | -2.0 | 4.1 | . | 10.7
Cn1nnnc1Sc1ncnc2scc(-c3cccs3)c12 | 59.5* | -0.8 | -1.6 | 30.1 | 0.2
COc1ccc(-c2nc(CSCC(=O)NCC3CCCO3)c(C)o2)cc1OC (stereo not drawn) | 1.8 | -0.7 | -74.1 | 98.3* | 0.0
CC(=O)Oc1cc(O)c2c(=O)c(OC(C)=O)c(-c3ccc(OC(C)=O)c(OC(C)=O)c3)oc2c1 | 85.8* | -0.2 | 31.6 | 82.3* | 1.7
CCCCN1C[C@H](CO)Oc2cccc(F)c2S1(=O)=O | -11.5 | -0.9 | 6.4 | . | 1.8
Cc1cccc(NC(=O)COc2ccc(-c3nn(C)c(=O)c4ccccc34)cc2)c1 | 3.0 | -5.0 | -0.1 | -2.0 | -3.9
CCCCN(CCCC)c1ccc(C(=O)c2ccccc2C(=O)O)c(O)c1 | -10.7 | -2.3 | -12.8 | 89.8* | -2.5
OC(CN1CCOCC1)CN(c1ccccc1)c1ccccc1 (stereo not drawn) | -2.8 | -2.1 | -3.6 | 99.1* | -0.9
CCn1c(NCc2cc(OC)c(OC)c(OC)c2)nc2ccccc21 | 5.0 | -0.4 | 15.9 | 96.7* | -1.3
COc1ccc(-c2nc(CSCC(=O)NC3CC3)c(C)o2)cc1OC | -1.5 | -1.7 | 4.1 | 99.0* | 0.5
CN(C)c1ccc(/C=N/NC(=O)c2ccn(C)n2)cc1 | 3.7 | -0.1 | -2.1 | 94.3* | -6.8
COc1cc(C)ccc1OCc1cc(C(=O)N(Cc2c(C)nn(C)c2C)C2CC2)no1 | 3.1 | -0.7 | -4.9 | -1.3 | -14.1
O=[N+]([O-])c1cc(S(=O)(=O)N2CCCCCC2)ccc1F | 2.7 | -2.0 | 4.2 | 97.4* | 0.8
Cc1cc(SCC(=O)N/N=C/c2ccco2)nc2ccccc12 | -2.0 | -1.8 | -3.0 | 57.9 | -5.7
CCOc1ccc(NC(=O)CSCc2cnn(-c3ccccc3)c2-n2cccc2)cc1 | . | -0.7 | -1.2 | 98.9* | -12.1
CCCN1C(=O)/C(=C/c2ccc(OCc3ccc(C(=O)O)cc3)c(OC)c2)NC1=S | . | . | . | 91.6* | .
Cc1cccc(C)c1NC(=O)CSCC(=O)O | 4.0 | -0.5 | -11.3 | -2.8 | 1.1

Screens: PubChem BioAssay, Broad Institute
